Results gathered from unrelated publications.
Each line is one published result; the experiments were not run side by side.
Cell line: Vero
Read-out: cell growth or viability

O=C(Nc1ccc([N+](=O)[O-])cc1F)c1cc(Cl)ccc1O — CC50 (MTT; 72 h): 5 µg/mL
CC1(c2ccccc2O)Nn2c(nc(-c3ccc(Cl)cc3)c(C#N)c2=O)N1C(Cc1c[nH]c2ccccc12)C(=O)O (stereo not drawn) — CC50 (MTT; 72 h): 500 µg/mL
COc1cccc(NCc2ccc(Oc3ccccn3)cc2)c1 — CC50 (MTT; 72 h): > 300 µM
Cc1cn([C@H]2C[C@H](N=[N+]=[N-])[C@@H](CO)O2)c(=O)[nH]c1=O — CC50: 51 µM
O=C(Nc1ccc(Cl)cc1)c1cc(Cl)ccc1O — CC50 (MTT; 72 h): 20 µg/mL
COC(=O)N[C@H](C(=O)N1C[C@@H](N=[N+]=[N-])C[C@H]1c1nc(Br)c(-c2ccc(-c3ccc(-c4[nH]c([C@@H]5C[C@H](N=[N+]=[N-])CN5C(=O)[C@@H](NC(=O)OC)C(C)C)nc4Br)cc3)cc2)[nH]1)C(C)C — CC50: > 100 µM
CC(=O)C1=C(C)N2NC(c3ccccc3O)N(C(Cc3c[nH]c4ccccc34)C(=O)O)C2=NC1c1ccc(Cl)cc1 (stereo not drawn) — CC50 (MTT; 72 h): 250 µg/mL
c1ccc(NCc2ccc(Oc3ccccn3)cc2)cc1 — CC50 (MTT; 72 h): > 300 µM
CN(C)N1C(=O)c2ccccc2C1CB1OC(C)(C)C(C)(C)O1 (stereo not drawn) — CC50: 204 µM
O=C(Nc1ccc(F)c(F)c1)c1cc(Cl)ccc1O — CC50 (MTT; 72 h): < 5 µg/mL
Clc1cccc(NCc2ccc(Oc3ccccn3)cc2)c1 — CC50 (MTT; 72 h): > 300 µM
O=C(Nc1ccc(Br)c(C(F)(F)F)c1)c1cc(Cl)ccc1O — CC50 (MTT; 72 h): 5 µg/mL
O=C1C(O)=C([C@H]2CC[C@H](c3ccc(Cl)cc3)CC2)C(=O)c2ccccc21 — CC50: 9.5 µM
N#Cc1c(-c2ccc(Cl)cc2)nc2n(c1=O)NC(c1ccccc1O)N2C(Cc1c[nH]c2ccccc12)C(=O)O (stereo not drawn) — CC50 (MTT; 72 h): 250 µg/mL
CC(C)(CO)C(=O)SCCOP(=O)(NCc1ccccc1)OC[C@H]1O[C@@H](n2cnc3c(=O)[nH]c(N)nc32)[C@](C)(O)[C@@H]1O (mixture of isomers) — CC50: > 100 µM
Cc1ccc(NCc2ccc(Oc3ccccn3)cc2)cc1 — CC50 (MTT; 72 h): > 300 µM
C[C@@H]1[C@H](O)[C@@H](C)/C=C/C=C/C=C/C=C/C=C/C=C/C=C/[C@H](O[C@@H]2O[C@H](C)[C@@H](O)[C@H](N)[C@@H]2O)C[C@@H]2O[C@](O)(C[C@@H](O)C[C@@H](O)[C@H](O)CC[C@@H](O)C[C@@H](O)CC(=O)O[C@H]1C)C[C@H](O)[C@H]2C(=O)O — CC50: 7.7 µM
Cc1ccccc1NCc1ccc(Oc2ccccn2)cc1 — CC50 (MTT; 72 h): > 300 µM
O=C(Nc1ccc(Cl)c(C(F)(F)F)c1)c1cc(Cl)ccc1O — CC50 (MTT; 72 h): 5 µg/mL
Clc1ccc(NCc2ccc(Oc3ccccn3)cc2)cc1 — CC50 (MTT; 72 h): > 300 µM
C[C@H]1COc2c(N3CCN(C)CC3)c(F)cc3c(=O)c(C(=O)O)cn1c23 — CC50 (MTT; 72 h): > 100 µg/mL
